Laboratory results as given in ChEMBL document CHEMBL1153749, “Flavonoids from the heartwood of the Thai medicinal plant Dalbergia parviflora and their effects on estrogenic-responsive human breast cancer cells” (2009).

Tests used:
Type in all cases: functional
T47D [1] = assay: Estrogenic activity in human T47D cells assessed as drug level causing stimulation of cell proliferation equivalent to 10 pM estradiol after 96 hrs by alamar blue assay
Method in brief: (§1)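 Cells seeded at 10^4 per well in phenol red-free RPMI with 5% DCC-treated FBS. Compounds added in DMSO (vehicle control 1% DMSO) for 96 h at 37 °C, 5% CO2, with serial estradiol dilutions run alongside. Alamar Blue for 3 h, fluorescence ex 530/em 590 nm. Estradiol-equivalent concentration fitted by linear regression from at least five concentrations in quadruplicate.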

MCF7 [2] = assay: Estrogenic activity in luciferase transfected human MCF7 cells assessed as drug level causing stimulation of cell proliferation equivalent to 10 pM estradiol by luciferase reporter gene assay
Method in brief: (§2)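 Reporter assay in MCF-7 or T47D cells transiently transfected with luciferase. Compounds tested from 0.01 to 10 µM. Luciferase induction is expressed as the compound concentration equivalent to the 10 or 100 pM estradiol response. Values come from linear regression over at least five concentrations in quadruplicate.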

MCF7 [3] = assay: Estrogenic activity in luciferase transfected human MCF7 cells assessed as drug level causing stimulation of cell proliferation equivalent to 100 pM estradiol by luciferase reporter gene assay; method in brief: as §2
T47D [4] = assay: Estrogenic activity in human T47D cells assessed as drug level causing stimulation of cell proliferation equivalent to 100 pM estradiol after 96 hrs by alamar blue assay; method in brief: as §1
T47D [5] = assay: Estrogenic activity in luciferase transfected human T47D cells assessed as drug level causing stimulation of cell proliferation equivalent to 100 pM estradiol by luciferase reporter gene assay; method in brief: as §2
T47D [6] = assay: Estrogenic activity in luciferase transfected human T47D cells assessed as drug level causing stimulation of cell proliferation equivalent to 10 pM estradiol by luciferase reporter gene assay; method in brief: as §2
MCF7 [7] = assay: Estrogenic activity in human MCF7 cells assessed as drug level causing stimulation of cell proliferation equivalent to 100 pM estradiol after 96 hrs by alamar blue assay; method in brief: as §1
MCF7 [8] = assay: Estrogenic activity in human MCF7 cells assessed as drug level causing stimulation of cell proliferation equivalent to 10 pM estradiol after 96 hrs by alamar blue assay; method in brief: as §1

Row | Structure (SMILES) | Activity (T47D [1]) [µM] | Activity (MCF7 [2]) [µM] | Activity (MCF7 [3]) [µM] | Activity (T47D [4]) [µM] | Activity (T47D [5]) [µM] | Activity (T47D [6]) [µM] | Activity (MCF7 [7]) [µM] | Activity (MCF7 [8]) [µM]
1 | COc1ccc(-c2coc3cc(O)ccc3c2=O)c(OC)c1O [KHRINONE E] | >100 | 5.9 | >100 | >100 | >100 | >100 | >100 | 4.7
2 | O=C1C[C@@H](c2ccc(O)cc2)Oc2cc(O)ccc21 [LIQUIRTIGENIN] | 0.64 | 0.01 | 0.01 | >100 | 5.9 | 0.01 | 0.65 | 0.1
3 | O=C1C[C@@H](c2ccc(O)cc2)Oc2cc(O)cc(O)c21 [NARINGENIN] | 0.09 | 1.7 | 2.6 | 1.6 | 5.8 | 0.01 | 0.7 | 0.2
4 | O=C1C[C@@H](c2ccccc2)Oc2cc(O)cc(O)c21 [PINOCEMBRIN] | 7.6 | >100 | >100 | >100 | >100 | >100 | >100 | 17
5 | COc1ccc(-c2coc3cc(O)cc(O)c3c2=O)cc1O [PRATENSEIN] | 6.4 | >100 | >100 | >100 | >100 | >100 | 50.4 | 4.5
6 | COc1c(O)cc2occ(-c3ccc(O)cc3)c(=O)c2c1O [TECTORIGENIN] | 0.3 | >100 | >100 | 6.9 | 2.2 | 1.4 | 2.7 | 0.5
7 | COc1cc(O)ccc1-c1coc2cc(O)cc(O)c2c1=O [THERALIN] | 1.7 | 0.01 | 0.4 | >100 | >100 | >100 | >100 | 0.6
8 | COc1cc(O)ccc1C/C=C/c1ccc(O)cc1 [XENOGNOSIN] | 0.7 | >100 | >100 | >100 | 5.7 | 0.01 | 4.6 | 0.1
